For the test, the system named is DNA. Kind of test: Binding affinity to calf thymus DNA assessed as DNA intercalation at 50 uM by fluorescence spectrophotometry. In kind it is nucleic-acid assay. As to conditions: Bos taurus. The gist of the method:
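Fluorescence titration: increasing ct-DNA added to compound in phosphate buffer (pH 7.0); decrease in emission band at 500 nm monitored; binding constant derived from titration data by Benesi–Hildebrand method.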

Calls of active or inactive are those of the source. No cut-off for these calls is given here.

Consider `CN(C)CCN1C(=O)c2cccc3cc(N)cc(c23)C1=O`, for which the outcome was Active.

The values are drawn from ChEMBL document CHEMBL2424551, “Synthesis, in vitro evaluation and molecular modelling of naphthalimide analogue as anticancer agents” (2013).
